Cav3 T inh – blocks human Cav3.2 T-type calcium channel; Cav3.2-expressing cells, Fluo-4 calcium fluorescence FDSS; active compounds read low; AID 449739; 100,000 compounds, 4% hits; B-score at 10 µM; O95180;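 active = single-dose well whose peak fluorescence ratio is a statistical outlier from its plate by either plate-standardised score or position-corrected B-score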
Rev-RRE block – HIV Rev-RRE protein-RNA interaction inhibition; P05866; Rev peptide-RRE RNA binding, FRET; inhibition, % at 8 µM; 97,000 compounds, 0.79% hits; AID 704;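 active = inhibition above the screen-wide mean plus 3 SD, cut at about 35% in these data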
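Probe or stimulus: fluorescein-Rev peptide as binding partner; assay system: Cy5-tagged RRE RNA duplex with fluorescein-tagged Rev peptide; timing: 5 min compound–RNA preincubation, then 15 min with peptide, 25 °C; medium: HEPES pH 7.5 buffer with KCl, MgCl2, NaCl and EDTA; signal: fluorescein-to-Cy5 FRET, 480 nm excitation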
PLK1 inh – blocks human PLK1 kinase activity; recombinant PLK1 kinase, TR-FRET peptide phosphorylation; AID 619; inhibition, % at 10 µM; P53350; 97,000 compounds, 0.53% hits;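 active = inhibition of 50% or more in the single-concentration screen; inactive = inhibition below 50%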
FAK blocker – FAK (human) kinase inhibition; biochemical FAK kinase activity assay; 97,000 compounds, 0.84% hits; inhibition, %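 (tested at 7 µM)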; AID 727
EphB4 antag – antagonists of human EphB4-ephrin-B2 interaction; 97,000 compounds, 0.15% hits; EphB4 LBD / TNYL-RAW-Alexa532 peptide, fluorescence polarization; inhibition, % at 7 µM; P54760;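 active = inhibition above the screen-wide mean inhibition plus 3 SD, cut at about 15% in these data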
Target sequence (P54760 whole entry, looked up, the tested form may be a part): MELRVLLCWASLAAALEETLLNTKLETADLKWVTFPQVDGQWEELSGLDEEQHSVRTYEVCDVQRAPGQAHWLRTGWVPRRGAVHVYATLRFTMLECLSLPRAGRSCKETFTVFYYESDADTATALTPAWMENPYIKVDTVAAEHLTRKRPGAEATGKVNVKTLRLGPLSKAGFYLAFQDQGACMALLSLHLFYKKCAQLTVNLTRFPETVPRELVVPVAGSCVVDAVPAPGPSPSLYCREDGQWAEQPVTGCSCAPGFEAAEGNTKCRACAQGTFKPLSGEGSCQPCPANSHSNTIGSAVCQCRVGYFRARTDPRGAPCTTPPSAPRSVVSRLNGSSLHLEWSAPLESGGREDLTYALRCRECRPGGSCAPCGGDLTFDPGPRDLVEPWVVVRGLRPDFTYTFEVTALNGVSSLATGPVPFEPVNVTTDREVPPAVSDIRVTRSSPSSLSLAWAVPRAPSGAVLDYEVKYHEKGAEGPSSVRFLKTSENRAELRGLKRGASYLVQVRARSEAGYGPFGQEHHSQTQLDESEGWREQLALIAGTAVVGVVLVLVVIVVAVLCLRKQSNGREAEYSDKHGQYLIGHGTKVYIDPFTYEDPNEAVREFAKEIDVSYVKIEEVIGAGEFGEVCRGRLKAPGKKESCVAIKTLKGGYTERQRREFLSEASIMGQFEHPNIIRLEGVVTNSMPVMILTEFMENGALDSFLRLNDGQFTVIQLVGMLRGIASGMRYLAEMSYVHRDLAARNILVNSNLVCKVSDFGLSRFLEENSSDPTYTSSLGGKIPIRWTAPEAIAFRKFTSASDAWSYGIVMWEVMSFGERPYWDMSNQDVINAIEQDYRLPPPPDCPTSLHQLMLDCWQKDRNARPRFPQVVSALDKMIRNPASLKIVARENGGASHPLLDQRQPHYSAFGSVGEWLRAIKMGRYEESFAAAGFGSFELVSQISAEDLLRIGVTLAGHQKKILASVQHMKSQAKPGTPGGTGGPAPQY
Plk1 PBD FP – Plk1 (human) PBD binding inhibition; P53350; Plk1 PBD phosphopeptide binding, fluorescence polarization; inhibition, %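 (tested at about 20 µM)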; 97,000 compounds, 0.13% hits; AID 693; in the data active = inhibition above about 34%, passing the limit was not always enough
PLK1 inh conf – confirmation of human PLK1 kinase inhibitors; shares compounds with PLK1 inh; recombinant PLK1 kinase, TR-FRET peptide phosphorylation; inhibition, % at 10 µM; 210 compounds, 20% hits; AID 744;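 active = inhibition at or above 50% in each of two repeat confirmation tests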
Plk1 interf – counter-screen for Plk1 inhibitors: compound assay interference. 210 tested, under 10 active. shares compounds with PLK1 inh. Plk1 TR-FRET assay interference, compound added post-reaction. inhibition (interference), % at 10 µM. AID 756;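 active = both duplicate runs show 50% or greater inhibition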
Redox H2O2 DR – redox cycling H2O2 generation counter-screen for Plk1 PBD; EC50, µM; shares compounds with Plk1 PBD FP; 120 tested, under 10 active; AID 876; DTT; call rule not given here
FAK inh confirm – confirmation of human focal adhesion kinase (FAK) inhibitors | 750 compounds, 28% hits | FAK kinase biochemical inhibition assay | inhibition, % at 7 µM | shares compounds with FAK blocker
Numbers stand for hits; i = inactive; nt = no result given. The list is not random: actives were taken first. Their share in the collection is about 5.3%. Cut-off read from the data, not from the text of the source, unless noted: active = inhibition above about 19%; inactive = the rest.

SMILES | Cav3 T inh | Rev-RRE block | PLK1 inh | FAK blocker | EphB4 antag | Plk1 PBD FP | FAK inh confirm | others
CN1C(=O)N(C)C(=O)C2(Sc3ccccc3C2=O)C1=O | i | i | i | i | i | 57 | nt | Redox H2O2 DR=i
CC12CN3CC(C)(CN(C1)P3(=O)Oc1ccccc1)C2=O (stereo not given) | i | i | i | 50 | i | i | i
Cn1c(O)c(C(c2ccccn2)c2c(O)n(C)c(=S)[nH]c2=O)c(=O)[nH]c1=S | nt | i | i | i | i | i | nt
COCCCn1c(N)c(C(=O)OC(C)COC)c2nc3ccccc3nc21 (stereo not given) | i | nt | nt | nt | nt | nt | nt
CCC(C)NC(=O)c1c(N)n(CCCOC)c2nc3ccccc3nc12 (stereo not given) | i | i | i | 37 | i | i | i
COC(=O)C1=C(c2cc3ccccc3o2)C[C@@H]2CC[C@H]1N2C(=O)N1CCC(O)CC1 | i | nt | nt | nt | nt | nt | nt
CCC(C)N1Cc2ccccc2C1=N (stereo not given) | i | i | i | i | i | i | nt
COc1ccc2[nH]c(C)c(CCN3CCC(=O)C(C)C3C)c2c1 (stereo not given) | i | i | 83 | i | i | i | nt | PLK1 inh conf=i;Plk1 interf=i
O=C1CSC2(CN3CCC2CC3)N1 (stereo not given) | nt | i | i | i | i | i | nt
O=[N+]([O-])c1ccc(N2CCNCC2)cc1NCC1CCCO1 (stereo not given) | i | i | i | i | i | 47 | nt | Redox H2O2 DR=i
Cc1ccc2c(c1)CC1(CN2C)C(=O)NC(=O)N(c2cccc(C)c2C)C1=O (stereo not given) | i | i | i | i | i | i | nt
CN1CCN(c2ccc(C=O)cc2)CC1 | i | i | i | i | i | i | nt
CN1CCN(c2ccc(N)cc2)CC1 | nt | i | i | 67 | i | i | 74
O=C1Nc2ccccc2/C1=C/c1cnc[nH]1 | i | i | 61 | 75 | i | i | 47
Cc1ccc2c(c1)CC1(CN2C)C(=O)NC(=O)N(c2ccccc2C)C1=O (stereo not given) | i | i | i | i | i | 40 | nt | Redox H2O2 DR=i
Brc1ccc(CN2CCNCC2)s1 | i | i | i | i | i | i | nt

Screens (PubChem)
